# Experimental data as given in ChEMBL document CHEMBL3739271, “Synthesis and evaluation of a series of resveratrol analogues as potent anti-cancer agents that target tubulin” (2015).
# Assays:
# Type in all cases: functional
# CCRF-CEM = assay: Cytotoxicity against human CCRF-CEM cells by SRB assay
# In short: (§1)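 NCI 60 human tumor cell line panel, sulforhodamine B (SRB) protein-stain read-out. Compounds were first screened at a single dose of 10^-5 M, and selected compounds were then tested in a five-dose format. GI50 is the drug concentration giving a 50% reduction in net protein increase relative to control cells.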
# [1] = Cytotoxicity against human HL-60(TB) cells by SRB assay
# In short: (§2)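 NCI 60-cell-line panel using sulforhodamine B protein stain. Initial single-dose screen at 10^-5 M, then five-dose testing. GI50 is the drug concentration giving a 50% reduction in net protein increase relative to control cells.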
# K562 = assay: Cytotoxicity against human K562 cells by SRB assay; in short: as §1
# [2] = Cytotoxicity against human MOLT4 cells by SRB assay; settings: MOLT-4; in short: as §1
# [3] = Cytotoxicity against human RPMI8226 cells by SRB assay; settings: RPMI-8226; in short: as §1
# SR = assay: Cytotoxicity against human SR cells by SRB assay; in short: as §1
# A549 = assay: Cytotoxicity against human A549 cells by SRB assay; in short: as §1
# [4] = Cytotoxicity against human HOP62 cells by SRB assay; settings: HOP-62; in short: as §1
# NCI-H23 = assay: Cytotoxicity against human NCI-H23 cells by SRB assay; in short: as §1
# NCI-H522 = assay: Cytotoxicity against human NCI-H522 cells by SRB assay; in short: as §1
# [5] = Cytotoxicity against human COLO205 cells by SRB assay; settings: COLO 205; in short: as §1
# [6] = Cytotoxicity against human HCC2998 cells by SRB assay; settings: HCC 2998; in short: as §1
# [7] = Cytotoxicity against human HCT116 cells by SRB assay; settings: HCT-116; in short: as §1
# [8] = Cytotoxicity against human HCT15 cells by SRB assay; settings: HCT-15; in short: as §1
# HT-29 = assay: Cytotoxicity against human HT-29 cells by SRB assay; in short: as §1
# KM12 = assay: Cytotoxicity against human KM12 cells by SRB assay; in short: as §1
# [9] = Cytotoxicity against human SW620 cells by SRB assay; settings: SW-620; in short: as §1
# [10] = Cytotoxicity against human SF268 cells by SRB assay; settings: SF-268; in short: as §1
# [11] = Cytotoxicity against human SF295 cells by SRB assay; settings: SF-295; in short: as §1
# [12] = Cytotoxicity against human SF539 cells by SRB assay; settings: SF-539; in short: as §1
# [13] = Cytotoxicity against human SNB19 cells by SRB assay; settings: SNB-19; in short: as §1
# [14] = Cytotoxicity against human SNB75 cells by SRB assay; settings: SNB-75; in short: as §1
# U-251 = assay: Cytotoxicity against human U251 cells by SRB assay; in short: as §1
# [15] = Cytotoxicity against human LOXIMVI cells by SRB assay; settings: LOX IMVI; in short: as §2
# M14 = assay: Cytotoxicity against human M14 cells by SRB assay; in short: as §1
# MDA-MB-435 = assay: Cytotoxicity against human MDA-MB-435 cells by SRB assay; in short: as §1
# SK-MEL-2 = assay: Cytotoxicity against human SK-MEL-2 cells by SRB assay; in short: as §1
# SK-MEL-28 = assay: Cytotoxicity against human SK-MEL-28 cells by SRB assay; in short: as §1
# SK-MEL-5 = assay: Cytotoxicity against human SK-MEL-5 cells by SRB assay; in short: as §1
# [16] = Cytotoxicity against human UACC62 cells by SRB assay; settings: UACC-62; in short: as §1
# [17] = Cytotoxicity against human IGROV1 cells by SRB assay; settings: IGROV-1; in short: as §2
# [18] = Cytotoxicity against human OVCAR3 cells by SRB assay; settings: OVCAR-3; in short: as §1
# [19] = Cytotoxicity against human OVCAR4 cells by SRB assay; settings: OVCAR-4; in short: as §1
# NCI/ADR-RES = assay: Cytotoxicity against human NCI/ADR-RES cells by SRB assay; in short: as §1
# [20] = Cytotoxicity against human SKOV3 cells by SRB assay; settings: SK-OV-3; in short: as §1
# 786-0 = assay: Cytotoxicity against human 786-0 cells by SRB assay; in short: as §1
# A498 = assay: Cytotoxicity against human A498 cells by SRB assay; in short: as §1
# ACHN = assay: Cytotoxicity against human ACHN cells by SRB assay; in short: as §1
# CAKI-1 = assay: Cytotoxicity against human CAKI-1 cells by SRB assay; in short: as §1
# [21] = Cytotoxicity against human UO31 cells by SRB assay; settings: UO-31; in short: as §1
# MCF7 = assay: Cytotoxicity against human MCF7 cells by SRB assay; in short: as §1
# MDA-MB-231 = assay: Cytotoxicity against human MDA-MB-231 cells by SRB assay; in short: as §1
# [22] = Cytotoxicity against human Hs578T cells by SRB assay; settings: Hs-578T; in short: as §1
# MDA-MB-468 = assay: Cytotoxicity against human MDA-MB-468 cells by SRB assay; in short: as §1
# [23] = Cytotoxicity against human HOP92 cells by SRB assay; settings: HOP-92; in short: as §1
structure (smiles),measurement,setting,value
COc1ccc(/C=C(\C#N)c2cc(OC)cc(OC)c2)cc1,GI50,CCRF-CEM,320 nM
same,GI50,[1],280 nM
same,GI50,K562,310 nM
same,GI50,[2],0.43 µM
same,GI50,[3],330 nM
same,GI50,SR,290 nM
same,GI50,A549,0.38 µM
same,GI50,[4],510 nM
same,GI50,NCI-H23,0.53 µM
same,GI50,NCI-H522,90 nM
same,GI50,[5],270 nM
same,GI50,[6],0.34 µM
same,GI50,[7],330 nM
same,GI50,[8],330 nM
same,GI50,HT-29,280 nM
same,GI50,KM12,380 nM
same,GI50,[9],420 nM
same,GI50,[10],0.84 µM
same,GI50,[11],220 nM
same,GI50,[12],220 nM
same,GI50,[13],0.98 µM
same,GI50,[14],290 nM
same,GI50,U-251,343 nM
same,GI50,[15],580 nM
same,GI50,M14,280 nM
same,GI50,MDA-MB-435,170 nM
same,GI50,SK-MEL-2,880 nM
same,GI50,SK-MEL-28,0.49 µM
same,GI50,SK-MEL-5,270 nM
same,GI50,[16],400 nM
same,GI50,[17],0.53 µM
same,GI50,[18],300 nM
same,GI50,[19],0.73 µM
same,GI50,NCI/ADR-RES,270 nM
same,GI50,[20],0.37 µM
same,GI50,786-0,0.42 µM
same,GI50,A498,250 nM
same,GI50,ACHN,0.53 µM
same,GI50,CAKI-1,540 nM
same,GI50,[21],490 nM
same,GI50,MCF7,310 nM
same,GI50,MDA-MB-231,430 nM
same,GI50,[22],310 nM
same,GI50,MDA-MB-468,290 nM
COc1ccc(/C=C/c2cc(OC)cc(OC)c2/C=C(\C#N)c2ccccc2OC)cc1,GI50,CCRF-CEM,2240 nM
same,GI50,[1],580 nM
same,GI50,K562,430 nM
same,GI50,[2],3.3 µM
same,GI50,[3],2850 nM
same,GI50,SR,280 nM
same,GI50,A549,3.56 µM
same,GI50,[4],2790 nM
same,GI50,NCI-H522,250 nM
same,GI50,[5],2280 nM
same,GI50,[6],5.47 µM
same,GI50,[7],1290 nM
same,GI50,[8],760 nM
same,GI50,HT-29,480 nM
same,GI50,KM12,640 nM
same,GI50,[9],710 nM
same,GI50,[10],4.18 µM
same,GI50,[11],2510 nM
same,GI50,[12],1550 nM
same,GI50,[13],8.77 µM
same,GI50,[14],2280 nM
same,GI50,U-251,2770 nM
same,GI50,M14,1140 nM
same,GI50,MDA-MB-435,280 nM
same,GI50,SK-MEL-2,2130 nM
same,GI50,SK-MEL-28,4.22 µM
same,GI50,SK-MEL-5,2440 nM
same,GI50,[17],5.28 µM
same,GI50,[18],1380 nM
same,GI50,[19],3.59 µM
same,GI50,NCI/ADR-RES,710 nM
same,GI50,[20],4.73 µM
same,GI50,786-0,3.25 µM
same,GI50,A498,1370 nM
same,GI50,ACHN,4.25 µM
same,GI50,CAKI-1,2200 nM
same,GI50,[21],3440 nM
same,GI50,MCF7,720 nM
same,GI50,MDA-MB-231,2830 nM
same,GI50,[22],1340 nM
same,GI50,MDA-MB-468,1700 nM
COc1cc(/C=C(\C#N)c2cc(OC)c(OC)c(OC)c2)cc(OC)c1,GI50,CCRF-CEM,51200 nM
same,GI50,[1],68600 nM
same,GI50,K562,3140 nM
same,GI50,[2],28.2 µM
same,GI50,[3],6640 nM
same,GI50,SR,4140 nM
same,GI50,A549,6.35 µM
same,GI50,[4],7630 nM
same,GI50,[23],3.57 µM
same,GI50,NCI-H23,43 µM
same,GI50,NCI-H522,20500 nM
same,GI50,[5],5160 nM
same,GI50,[6],97 µM
same,GI50,[7],6050 nM
same,GI50,[8],4470 nM
same,GI50,HT-29,4240 nM
same,GI50,KM12,4970 nM
same,GI50,[9],5170 nM
same,GI50,[10],25.3 µM
same,GI50,[11],5330 nM
same,GI50,[12],6600 nM
same,GI50,[13],5.46 µM
same,GI50,[14],2670 nM
same,GI50,U-251,7820 nM
same,GI50,[15],5310 nM
same,GI50,M14,4450 nM
same,GI50,MDA-MB-435,1630 nM
same,GI50,SK-MEL-2,5440 nM
same,GI50,SK-MEL-28,14 µM
same,GI50,SK-MEL-5,4700 nM
same,GI50,[16],2420 nM
same,GI50,[17],14.6 µM
same,GI50,[18],6690 nM
same,GI50,[19],7.48 µM
same,GI50,NCI/ADR-RES,3250 nM
same,GI50,[20],14.4 µM
same,GI50,786-0,13 µM
same,GI50,A498,1290 nM
same,GI50,ACHN,9.78 µM
same,GI50,CAKI-1,6190 nM
same,GI50,[21],1920 nM
same,GI50,MCF7,4350 nM
same,GI50,MDA-MB-231,4830 nM
same,GI50,[22],16700 nM
same,GI50,MDA-MB-468,3440 nM
